In ChEMBL document CHEMBL4261516, “Design, synthesis and pharmacological evaluation of new 2-oxo-quinoline derivatives containing α-aminophosphonates as potential antitumor agents” (Medchemcomm, 2017):
Activity calls are given as the source filed them. The rule behind the calls is not given here.

What was measured:
HepG2 [1] = assay: Induction of apoptosis in human HepG2 cells assessed as necrotic cells at 10 uM after 24 hrs by annexin V/[…] staining-based fluorescent microscopic method (reference value: 0.28%); format: functional
HepG2 [2] = assay: Cell cycle arrest in human HepG2 cells assessed as accumulation at G2 phase at 10 uM after 48 hrs by propidium iodide staining-based flow cytometric method (reference value: 19.04%); format: functional
HepG2 [3] = assay: Induction of apoptosis in human HepG2 cells assessed as upregulation of reactive oxygen species generation at 10 uM by DCFH-DA/DAPI staining-based fluorescence microscopic method; format: functional, cell-based
HepG2 [4] = assay: Upregulation of p53 expression in human HepG2 cells after 48 hrs by Western blot method; format: functional, cell-based
HepG2 [5] = assay: Induction of apoptosis in human HepG2 cells assessed as pycnosis at 10 uM after 24 hrs by acridine orange/ethidium bromide staining-based fluorescent microscopic method; format: functional, cell-based
In short: (§1)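 Cells were plated at 5×10^4 cells/mL on sterile cover slips. Medium was replaced with fresh medium containing 10% FBS plus compound. After treatment, cover slips were inverted onto slides with acridine orange/ethidium bromide stain and viewed by fluorescence microscopy.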

HepG2 [6] = assay: Cell cycle arrest in human HepG2 cells assessed as accumulation at S phase at 10 uM after 48 hrs by propidium iodide staining-based flow cytometric method (reference value: 30.49%); format: functional
HepG2 [7] = assay: Induction of apoptosis in human HepG2 cells assessed as viable cells at 12 uM after 24 hrs by annexin V/[…] staining-based fluorescent microscopic method (reference value: 91.31%); format: functional; conditions: HepG2, 24 h, read-out: Activity
HepG2 [8] = assay: Downregulation of CDK1 expression in human HepG2 cells after 48 hrs by Western blot method; format: functional, cell-based
HepG2 [9] = assay: Cell cycle arrest in human HepG2 cells assessed as accumulation at G2 phase at 12 uM after 48 hrs by propidium iodide staining-based flow cytometric method (reference value: 19.04%); format: functional
HepG2 [10] = assay: Induction of apoptosis in human HepG2 cells assessed as viable cells at 8 uM after 24 hrs by annexin V/[…] staining-based fluorescent microscopic method (reference value: 91.31%); format: functional; conditions: HepG2, 24 h, read-out: Activity
HepG2 [11] = assay: Induction of apoptosis in human HepG2 cells assessed as viable cells at 10 uM after 24 hrs by annexin V/[…] staining-based fluorescent microscopic method (reference value: 91.31%); format: functional; conditions: HepG2, 24 h, read-out: Activity
HepG2 [12] = assay: Cell cycle arrest in human HepG2 cells assessed as accumulation at G1 phase at 10 uM after 48 hrs by propidium iodide staining-based flow cytometric method (reference value: 50.47%); format: functional
HepG2 [13] = assay: Upregulation of p27 expression in human HepG2 cells after 48 hrs by Western blot method; format: functional, cell-based
HepG2 [14] = assay: Induction of apoptosis in human HepG2 cells assessed as membrane blebbing at 10 uM after 24 hrs by acridine orange/ethidium bromide staining-based fluorescent microscopic method; format: functional, cell-based; in short: as §1
HepG2 [15] = assay: Induction of apoptosis in human HepG2 cells assessed as necrotic cells at 8 uM after 24 hrs by annexin V/[…] staining-based fluorescent microscopic method (reference value: 0.28%); format: functional
HepG2 [16] = assay: Induction of apoptosis in human HepG2 cells assessed as early apoptotic cells at 12 uM after 24 hrs by annexin V/[…] staining-based fluorescent microscopic method (reference value: 6.50%); format: functional
HepG2 [17] = assay: Cell cycle arrest in human HepG2 cells assessed as accumulation at G1 phase at 8 uM after 48 hrs by propidium iodide staining-based flow cytometric method (reference value: 50.47%); format: functional
SK-OV-3 = assay: Cytotoxicity against human SKOV3 cells after 48 hrs by MTT assay; format: functional, cell-based; conditions: SK-OV-3, 48 h
In short: (§2)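 HepG2, SK-OV-3, NCI-H460 and HL 7702 lines grown as monolayers in DMEM with 10% FBS plus penicillin/streptomycin at 37 °C, 5% CO2. Exponentially growing cells were seeded and exposed to the indicated concentrations for 48 h. MTT was then added for 4 h at 37 °C, formazan was dissolved in DMSO, and OD was read at 490 nm. Each concentration was run in triplicate wells, with three independent runs per line.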

HepG2 [18] = assay: Upregulation of p21 expression in human HepG2 cells after 48 hrs by Western blot method; format: functional, cell-based
L02 = assay: Cytotoxicity against human HL-7702 cells after 48 hrs by MTT assay; format: cell-based; conditions: L02, 48 h; in short: as §2
HepG2 [19] = assay: Induction of apoptosis in human HepG2 cells assessed as late apoptotic cells at 12 uM after 24 hrs by annexin V/[…] staining-based fluorescent microscopic method (reference value: 1.91%); format: functional
HepG2 [20] = assay: Induction of apoptosis in human HepG2 cells assessed as increase in release of mitochondrial cytochrome c into cytosol at 8 to 12 uM after 24 hrs by Western blot method; format: functional, cell-based
In short: (§3)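 Treated HepG2 cells were lysed on ice in 1% SDS/Tris-HCl pH 7.5 buffer with EDTA, NaCl, PMSF, leupeptin and trypsin inhibitor, then cleared at 12,000 × g for 5 min. Protein was quantified by BCA, and 40–50 µg was run on 12% SDS-PAGE and blotted to PVDF. Membranes were blocked with 5% milk, incubated with primary antibody overnight at 4 °C and HRP secondary for 1 h. Detection by chemiluminescence with densitometry.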

HepG2 [21] = assay: Induction of apoptosis in human HepG2 cells assessed as upregulation of caspase-3 levels at 8 to 12 uM after 24 hrs by Western blot method; format: functional, cell-based; in short: as §3
HepG2 [22] = assay: Induction of apoptosis in human HepG2 cells assessed as downregulation of Bcl-2 levels at 8 to 12 uM after 24 hrs by Western blot method; format: functional, cell-based; in short: as §3
HepG2 [23] = assay: Cell cycle arrest in human HepG2 cells assessed as accumulation at S phase at 12 uM after 48 hrs by propidium iodide staining-based flow cytometric method (reference value: 30.49%); format: functional
NCI-H460 = assay: Cytotoxicity against human NCI-H460 cells after 48 hrs by MTT assay; format: functional, cell-based; conditions: NCI-H460, 48 h; in short: as §2
HepG2 [24] = assay: Cell cycle arrest in human HepG2 cells assessed as accumulation at G1 phase at 12 uM after 48 hrs by propidium iodide staining-based flow cytometric method (reference value: 50.47%); format: functional
HepG2 [25] = assay: Induction of apoptosis in human HepG2 cells assessed as late apoptotic cells at 8 uM after 24 hrs by annexin V/[…] staining-based fluorescent microscopic method (reference value: 1.91%); format: functional
HepG2 [26] = assay: Cytotoxicity against human HepG2 cells after 48 hrs by MTT assay; format: functional, cell-based; conditions: HepG2, 48 h; in short: as §2
HepG2 [27] = assay: Induction of apoptosis in human HepG2 cells assessed as early apoptotic cells at 8 uM after 24 hrs by annexin V/[…] staining-based fluorescent microscopic method (reference value: 6.50%); format: functional
HepG2 [28] = assay: Induction of apoptosis in human HepG2 cells assessed as upregulation of Bax levels at 8 to 12 uM after 24 hrs by Western blot method; format: functional, cell-based; in short: as §3
HepG2 [29] = assay: Induction of apoptosis in human HepG2 cells assessed as upregulation of caspase-9 levels at 8 to 12 uM after 24 hrs by Western blot method; format: functional, cell-based; in short: as §3

CCOP(=O)(Cc1ccc(/N=C/c2cc3cc(C)ccc3[nH]c2=O)cc1)OCC
Activity (HepG2 [1]): 0.12% | Activity (HepG2 [2]): 36.92% | Activity (HepG2 [3]): Active | Activity (HepG2 [4]): Dose-dependent effect | Activity (HepG2 [5]): Active | Activity (HepG2 [6]): 29.16% | viability at 12 µM (HepG2 [7]): 44.5% | Activity (HepG2 [8]): Dose-dependent effect | Activity (HepG2 [9]): 46.77% | viability at 8 µM (HepG2 [10]): 62.5% | viability at 10 µM (HepG2 [11]): 56.3% | Activity (HepG2 [12]): 33.91% | Activity (HepG2 [13]): Dose-dependent effect | Activity (HepG2 [14]): Active | Activity (HepG2 [15]): 2.9% | Activity (HepG2 [16]): 43.07% | Activity (HepG2 [17]): 35.31% | IC50 (SK-OV-3): 34.8 µM | Activity (HepG2 [18]): Dose-dependent effect | IC50 (L02): > 100 µM | Activity (HepG2 [19]): 11.83% | Activity (HepG2 [20]): Active | Activity (HepG2 [21]): Active | Activity (HepG2 [22]): Active | Activity (HepG2 [23]): 27.49% | IC50 (NCI-H460): 39 µM | Activity (HepG2 [24]): 25.75% | Activity (HepG2 [25]): 15.49% | IC50 (HepG2 [26]): 9.99 µM | Activity (HepG2 [27]): 19.08% | Activity (HepG2 [28]): Active | Activity (HepG2 [29]): Active
